Format in all cases: cell-based
Experiment [1] concerns the target T1, Nuclear factor erythroid 2-related factor 2 (Homo sapiens) (UniProt Q16236).
T1 sequence (whole entry): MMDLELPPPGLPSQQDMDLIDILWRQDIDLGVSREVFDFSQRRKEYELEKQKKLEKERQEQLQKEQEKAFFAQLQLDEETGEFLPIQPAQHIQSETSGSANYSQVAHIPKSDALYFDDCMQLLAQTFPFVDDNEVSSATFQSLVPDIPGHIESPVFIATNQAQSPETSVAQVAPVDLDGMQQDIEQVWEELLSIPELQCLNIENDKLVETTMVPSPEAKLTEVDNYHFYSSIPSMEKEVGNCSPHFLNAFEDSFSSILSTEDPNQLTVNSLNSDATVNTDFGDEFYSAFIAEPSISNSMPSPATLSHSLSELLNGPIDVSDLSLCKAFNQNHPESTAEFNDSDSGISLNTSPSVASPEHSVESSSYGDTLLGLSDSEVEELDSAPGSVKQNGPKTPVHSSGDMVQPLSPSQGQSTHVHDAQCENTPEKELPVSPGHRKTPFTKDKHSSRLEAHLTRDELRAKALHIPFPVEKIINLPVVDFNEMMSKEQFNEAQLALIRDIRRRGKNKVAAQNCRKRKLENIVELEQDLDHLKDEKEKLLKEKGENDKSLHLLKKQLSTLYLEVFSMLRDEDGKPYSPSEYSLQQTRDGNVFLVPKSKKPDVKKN
Description: Activation of Nrf2 in human HepG2 cells assessed as increase in cytosolic Nrf2 expression level at 5 uM after 1 to 6 hrs by Western blot analysis. The procedure, abridged:
(§1)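 HepG2 cells (2×10^6/well) treated at the indicated concentrations and times. Whole-cell lysates, or nuclear and cytoplasmic fractions, are prepared and quantified by BCA. Samples are run at 40 μg/lane on 12% SDS-PAGE, transferred to nitrocellulose, probed with specific antibodies and HRP secondary (1/5000), and detected by ECL. Where used, LY294002 (15 μM), SP600125 (25 μM) or DTT (400 μM) is added 1 h before compound.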
A general note: In western blotting, separated proteins are transferred to a membrane and probed.

For experiment [2], the target named is T1, Nuclear factor erythroid 2-related factor 2 (Homo sapiens). Description: Activation of Nrf2 in human HepG2 cells assessed as increase in GCLM expression level at 5 uM in presence of 15 uM PI3K/Akt inhibitor LY294002 for 1 hr prior to compound treatment by Western blot analysis. The procedure, abridged:
as §1

Experiment [3] has the same target. Description: Activation of Nrf2 in human HepG2 cells assessed as increase in GCLM expression level at 5 uM by Western blot analysis. Conditions: TDE = time-dependent effect. Put shortly: as §1
The target is the same in experiment [4]. Description: Activation of Nrf2 in human HepG2 cells assessed as increase in HO-1 expression level at 5 uM in presence of 15 uM PI3K/Akt inhibitor LY294002 for 1 hr prior to compound treatment by Western blot analysis. Put shortly: as §1
For experiment [5] the target is unchanged. Description: Activation of Nrf2 in human HepG2 cells assessed as increase in GCLM expression level at 5 uM in presence of 25 uM JNK inhibitor SP600125 for 1 hr prior to compound treatment by Western blot analysis. The procedure, abridged: as §1
For experiment [6] the target is unchanged. Description: Activation of Nrf2 in human HepG2 cells assessed as cytoprotection against t-BHP-induced oxidative cell death at 5 uM incubated for 24 hrs followed by compound removal with subsequent incubation with 900 uM of t-BHP for 6 hrs in presence of 25 uM JNK inhibitor SP600125 for 1 hr prior to compound treatment by MTT assay. Put shortly: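 HepG2 cells (5×10^3/well) seeded and grown 24 h in 1640 medium with 10% FBS at 37 °C and 5% CO2. Compound is added for 24 h, then removed, and cells are challenged with 900 μM t-BHP for 6 h at 37 °C. MTT (0.5 mg/mL) is added for 4 h, formazan dissolved in DMSO, and absorbance read at 570 nm. Where used, inhibitors are added 1 h before compound. Mean ± SD of three independent experiments.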
Background: Tetrazolium assays rely on reduction of a dye to a coloured formazan, in cell work by metabolically active cells.

Experiment [7] has the same target. Description: Activation of Nrf2 in human HepG2 cells assessed as increase in GCLC expression level at 5 uM in presence of 25 uM JNK inhibitor SP600125 for 1 hr prior to compound treatment by Western blot analysis. The procedure, abridged:
as §1

For experiment [8] the target is unchanged. Description: Activation of Nrf2 in human HepG2 cells assessed as increase in GCLC expression level at 5 uM by Western blot analysis. Conditions: TDE = time-dependent effect. The procedure, abridged: as §1
In experiment [9] the target is Kelch-like ECH-associated protein 1 (Homo sapiens) (UniProt Q14145). Description: Induction of keap1-dependent Nrf2 stabilization in human HepG2 cells assessed as upregulation of total Nrf2 expression at 5 uM by Western blot analysis. Conditions: TDE = time-dependent effect. The procedure, abridged:
as §1

Calls of active or inactive are those of the source. The rule behind the calls is not given here.

Kelch-like ECH-associated protein 1 (Homo sapiens), sequence (Q14145 whole entry): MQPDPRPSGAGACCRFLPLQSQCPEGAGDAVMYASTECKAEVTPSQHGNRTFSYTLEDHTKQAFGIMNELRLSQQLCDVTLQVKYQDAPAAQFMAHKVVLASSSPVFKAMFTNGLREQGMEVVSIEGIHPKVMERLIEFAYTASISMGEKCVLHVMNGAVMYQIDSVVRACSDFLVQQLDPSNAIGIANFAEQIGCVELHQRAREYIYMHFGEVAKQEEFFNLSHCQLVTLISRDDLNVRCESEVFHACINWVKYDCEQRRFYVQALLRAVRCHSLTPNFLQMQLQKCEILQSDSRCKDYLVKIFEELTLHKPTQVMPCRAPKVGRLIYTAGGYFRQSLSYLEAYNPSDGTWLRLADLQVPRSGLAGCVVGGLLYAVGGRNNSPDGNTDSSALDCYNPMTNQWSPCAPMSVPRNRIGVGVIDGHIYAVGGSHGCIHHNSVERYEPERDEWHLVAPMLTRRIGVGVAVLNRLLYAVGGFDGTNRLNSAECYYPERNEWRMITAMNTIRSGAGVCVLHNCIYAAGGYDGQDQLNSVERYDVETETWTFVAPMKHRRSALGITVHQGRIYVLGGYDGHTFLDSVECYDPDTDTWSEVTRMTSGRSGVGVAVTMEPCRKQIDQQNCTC

For `CC(C)(C(=O)/C=C/c1ccc(O)c(O)c1)C(=O)/C=C/c1ccc(O)c(O)c1`, the outcome in [1] was Active. Besides, the result in experiment [2], in experiment [4], in experiment [5], in experiment [6] and in experiment [7] was inactive. Further, the Activity result in experiment [3], in experiment [8] and in experiment [9] was “Tde” in each case.

The values are drawn from ChEMBL document CHEMBL4020714, “Design, synthesis, and evaluation of curcumin derivatives as Nrf2 activators and cytoprotectors against oxidative death” (Eur J Med Chem, 2017).
